Sampled rows, rich in hits. Any-hit rate of the full collection: about 3.1%.
RBBP9 inh – human RBBP9 inhibitors, primary screen, biochemical, fluorescence polarization, FP-Rh probe, HTS. Serine hydrolase RBBP9 (Homo sapiens), O75884. recombinant RBBP9. inhibition, % at 7.94 µM. actives 0.2% (n = 220,000);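 active = inhibition above the campaign mean of all tested compounds plus 3 SD, cut at about 14% in these data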;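 also: plate controls were DMSO wells with RBBP9 for no effect and wells lacking RBBP9 protein for full effect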
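Measured by: FP readout at 525/598 nm; material: recombinant human RBBP9; also added: Serine-hydrolase probe FP-Rh, 375 nM pre-mixing; medium: Tris buffer pH 8.0, NaCl, Pluronic; replication: one well per compound; doses: one concentration, 7.94 µM nominal, 0.794% DMSO; timing: preincubation 30 min plus labeling 45 min at 25 °C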
MBD2 DNA inh – inhibitors of MBD2 binding to methylated DNA, primary screen, biochemical, TR-FRET, DNA-binding domain, human; Methyl-CpG-binding domain protein 2 (Homo sapiens), Q9UBB5; MBD2 binding to methylated oligonucleotide; inhibition, % at 4.4 µM; actives 0.31% (n = 370,000); AID 686964, 2013; in the data active = inhibition above about 13%
ABHD5-PLIN5 inh – ABHD5-PLIN5 interaction inhibitors, primary screen, cell lysate, split luciferase complementation, luminescence | Split G. princeps luciferase complementation, 4 h | inhibition, % at 4 µM | Perilipin-5 (Homo sapiens) + 1-acylglycerol-3-phosphate O-acyltransferase ABHD5 (Homo … | AID 602281, 2012 | actives 0.78% (n = 360,000);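 active = inhibition above the mean inhibition across every tested compound plus 3 SD, cut at about 22% in these data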;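 also: 0% = DMSO only wells and the 100% control is not disclosed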
Target sequence (Q00G26 whole entry, looked up): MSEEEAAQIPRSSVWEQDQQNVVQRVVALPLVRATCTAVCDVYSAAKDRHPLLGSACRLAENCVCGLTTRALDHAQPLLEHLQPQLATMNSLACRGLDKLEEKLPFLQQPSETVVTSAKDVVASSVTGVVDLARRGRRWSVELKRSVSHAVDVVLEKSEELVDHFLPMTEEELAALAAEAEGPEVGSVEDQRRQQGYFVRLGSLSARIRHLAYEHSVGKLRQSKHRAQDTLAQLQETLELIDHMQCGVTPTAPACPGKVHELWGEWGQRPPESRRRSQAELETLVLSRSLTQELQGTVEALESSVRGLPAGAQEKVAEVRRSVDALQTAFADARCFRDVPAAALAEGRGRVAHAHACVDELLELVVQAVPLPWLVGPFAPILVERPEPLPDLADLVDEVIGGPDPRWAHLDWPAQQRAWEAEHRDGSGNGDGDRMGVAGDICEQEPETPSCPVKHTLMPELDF
Target sequence (Q8WTS1 whole entry, looked up): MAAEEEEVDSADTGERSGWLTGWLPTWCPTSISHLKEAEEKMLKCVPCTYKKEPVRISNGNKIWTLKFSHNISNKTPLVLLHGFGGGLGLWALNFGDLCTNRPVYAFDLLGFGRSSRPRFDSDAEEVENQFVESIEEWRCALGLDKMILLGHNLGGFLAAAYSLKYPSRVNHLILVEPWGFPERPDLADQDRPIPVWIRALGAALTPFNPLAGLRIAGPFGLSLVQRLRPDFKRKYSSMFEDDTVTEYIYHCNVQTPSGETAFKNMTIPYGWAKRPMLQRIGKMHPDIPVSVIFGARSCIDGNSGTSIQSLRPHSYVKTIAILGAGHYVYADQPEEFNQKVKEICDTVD
PRMT1 inh – PRMT1 methyltransferase inhibitors, primary screen, biochemical, fluorescence polarization; Protein arginine N-methyltransferase 1 (Homo sapiens), Q99873; recombinant PRMT1, activity-based probe fluorescence polarization; inhibition, % at 2.79 µM; actives 1.3% (n = 370,000);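 active = inhibition above about 21% made by adding two undisclosed values, limit read from the data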
UHRF1 binding – UHRF1 methylated DNA binding inhibitors, primary screen, counter-screen for MBD2 inhibitor project, biochemical, TR-FRET, human UHRF1, single concentration | UHRF1 binding to methylated oligo | actives 0.75% (n = 370,000) | E3 ubiquitin-protein ligase UHRF1 (Homo sapiens), Q96T88 | inhibition, % at 4.4 µM; in the data active = inhibition above about 21%;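 also: UHRF1 SRA domain binding a hemimethylated CpG hairpin DNA probe; 0% = median of test compound wells and 100% = reference inhibitor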
LEDGF integ inh – blockers of LEDGF/p75-dependent integrase strand transfer – biochemical, TR-FRET, high throughput, primary screen; inhibition, % at 3.7 µM; actives 0.64% (n = 370,000); TR-FRET IN-LEDGF/p75 DNA integration, Eu/Cy5; AID 743269, 2014; HIV-1 integrase (with human LEDGF/p75);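 active = inhibition above the screen-wide mean plus 3 SD, cut at about 13% in these data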;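 also: signal is the Cy5 over europium emission ratio at 671 and 618 nm; 0% = plate median of compound wells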
PRMT1 inh conf – PRMT1 methyltransferase inhibitors, confirmation, biochemical, fluorescence polarization, triplicate. shares compounds with PRMT1 inh. recombinant His-PRMT1, activity-based probe fluorescence polarization. inhibition, % at 2.79 µM. actives 42% (n = 3,300). AID 687036, 2013;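 active = mean inhibition across replicates above the hit cutoff derived for the earlier primary screen, cut at about 22% in these data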
The depositor's hits bear a star.

How did Cc1cc(C)cc(N2C(=O)CC(Sc3ncn[nH]3)C2=O)c1 (stereo not drawn) do in these assays?
RBBP9 inh: -8; MBD2 DNA inh: 2; ABHD5-PLIN5 inh: 6; PRMT1 inh: 29*; UHRF1 binding: 3; LEDGF integ inh: -4; PRMT1 inh conf: 43*

How did CC(=O)Nc1ccc(S(=O)(=O)NCC(=O)NNC(=O)c2csc(N3CCOCC3)n2)cc1 do in these assays?
MBD2 DNA inh: 2; ABHD5-PLIN5 inh: -2; PRMT1 inh: 52*; UHRF1 binding: 2; LEDGF integ inh: -3; PRMT1 inh conf: 14

What do the screens show for `O=C(O)C1C2C=CC(C2)C1C(=O)Nc1ccc2c(c1)OCCO2` (stereo not drawn)?
RBBP9 inh: -3; ABHD5-PLIN5 inh: 5

What do the screens show for `COCCCNC(=S)NNC(=O)c1ccccc1Br`?
RBBP9 inh: -8; MBD2 DNA inh: -2; ABHD5-PLIN5 inh: -4; PRMT1 inh: 1; UHRF1 binding: 2; LEDGF integ inh: -10

How did CN(C)CCC(=O)c1ccc2c(c1)OCO2 do in these assays?
RBBP9 inh: -9; MBD2 DNA inh: 10; ABHD5-PLIN5 inh: 7; PRMT1 inh: 36*; UHRF1 binding: -4; LEDGF integ inh: -3; PRMT1 inh conf: 18

Results for Fc1cccc(Cn2ccc3ccc(-c4ccc5ccn(Cc6cccc(F)c6)c5c4)cc32)c1 ?
MBD2 DNA inh: 0; PRMT1 inh: 0; UHRF1 binding: 1; LEDGF integ inh: -1

How did O=C(N[C@H](C(=O)N1CCC[C@H]1C(=O)NCCc1ccccc1Cl)c1ccccc1)c1ccco1 do in these assays?
MBD2 DNA inh: -2; PRMT1 inh: 6; UHRF1 binding: 2; LEDGF integ inh: 1

Results for CCOC(=O)c1sc(NC(=O)C2=COCCO2)c(C#N)c1C ?
MBD2 DNA inh: 3; ABHD5-PLIN5 inh: -2; PRMT1 inh: 12; UHRF1 binding: 1; LEDGF integ inh: -1

What do the screens show for `O=C(c1nnsc1S(=O)c1ccc(Cl)cc1)N1CCOCC1` (stereo not drawn)?
RBBP9 inh: -8; MBD2 DNA inh: 0; ABHD5-PLIN5 inh: 73*; PRMT1 inh: 54*; UHRF1 binding: -1; LEDGF integ inh: -4; PRMT1 inh conf: 66*

Results for Cc1ccc(CN2CCCCC(NC(=O)Cc3cccs3)C2=O)cc1 (stereo not drawn) ?
MBD2 DNA inh: -3; PRMT1 inh: 3; UHRF1 binding: -1; LEDGF integ inh: 1

What do the screens show for `CN(CCCN1CCOCC1)C(=O)c1cc(COc2ccc(F)cc2F)on1`?
MBD2 DNA inh: -1; ABHD5-PLIN5 inh: 0; PRMT1 inh: 29*; UHRF1 binding: -1; LEDGF integ inh: -2; PRMT1 inh conf: 2

What do the screens show for `COc1ccc(N2CCN(C(=O)CN(c3ccccc3)S(=O)(=O)c3ccc(OC)cc3)CC2)cc1`?
RBBP9 inh: -8; MBD2 DNA inh: 4; ABHD5-PLIN5 inh: -10; PRMT1 inh: -4; UHRF1 binding: -1; LEDGF integ inh: 3

What do the screens show for `O=C1NC(=O)/C(=C\c2ccc(Br)o2)S1`?
MBD2 DNA inh: 2; ABHD5-PLIN5 inh: -6; PRMT1 inh: 43*; UHRF1 binding: 45*; LEDGF integ inh: 11; PRMT1 inh conf: 1

How did CCOc1ccc(N2C(=O)CC(N)C2=O)cc1 (stereo not drawn) do in these assays?
RBBP9 inh: 0; MBD2 DNA inh: 4; ABHD5-PLIN5 inh: 7; PRMT1 inh: 76*; UHRF1 binding: 4; LEDGF integ inh: 0; PRMT1 inh conf: 51*

What do the screens show for `C=CCn1c(NCCO)nc2sc3c(c2c1=O)CCC3`?
RBBP9 inh: -5; MBD2 DNA inh: 0; ABHD5-PLIN5 inh: 1; PRMT1 inh: 33*; UHRF1 binding: 3; LEDGF integ inh: 0; PRMT1 inh conf: 1

How did Brc1ccc(-c2csc(N3CCC(c4nn[nH]n4)CC3)n2)cc1 do in these assays?
MBD2 DNA inh: -3; PRMT1 inh: 2; UHRF1 binding: 2; LEDGF integ inh: 4

Results for Cc1ccsc1C(=O)NNC(=O)c1ccc(NS(=O)(=O)c2cccs2)cc1 ?
MBD2 DNA inh: -1; ABHD5-PLIN5 inh: 7; PRMT1 inh: 0; UHRF1 binding: -5; LEDGF integ inh: -3

Results for Cc1ccc(/C=C2/C(=O)ON=C2c2ccccc2)o1 ?
RBBP9 inh: 1; MBD2 DNA inh: -1; ABHD5-PLIN5 inh: 11; PRMT1 inh: 25*; UHRF1 binding: -1; LEDGF integ inh: 3; PRMT1 inh conf: 33*

What do the screens show for `CN1OC[C@@H]2CN(C(=S)Nc3cc(C(F)(F)F)cc(C(F)(F)F)c3)[C@H](c3ccccc3Br)C[C@@H]21`?
MBD2 DNA inh: 5; PRMT1 inh: 7; UHRF1 binding: 3; LEDGF integ inh: -3

Results for COc1ccccc1NC(=O)CSC1CC(=O)N(c2ccc3c(c2)OCO3)C1=O (stereo not drawn) ?
RBBP9 inh: -4; MBD2 DNA inh: 1; ABHD5-PLIN5 inh: 0; PRMT1 inh: 44*; UHRF1 binding: -1; LEDGF integ inh: 1; PRMT1 inh conf: 35*

How did O=C(NC1CCCCN(Cc2cccc(Cl)c2)C1=O)c1ccc2ccccc2c1 (stereo not drawn) do in these assays?
MBD2 DNA inh: 5; PRMT1 inh: -8; UHRF1 binding: -3; LEDGF integ inh: 3

Results for Cc1ccccc1C(=O)N(C)[C@H]1C[C@H]2c3[nH]c4c(-c5ccccc5)cccc4c3CCN2C(=O)[C@H]1[C@H](C)O ?
MBD2 DNA inh: 0; PRMT1 inh: -3; UHRF1 binding: -1; LEDGF integ inh: 6

What do the screens show for `COc1ccc(-c2nc(CSCC(=O)NC3CCCc4ccccc43)c(C)o2)cc1` (stereo not drawn)?
RBBP9 inh: 2; MBD2 DNA inh: 1; ABHD5-PLIN5 inh: 1; PRMT1 inh: 29*; UHRF1 binding: 3; LEDGF integ inh: -1; PRMT1 inh conf: 26*

What do the screens show for `COC(=O)C1=CC(=O)C=C(OC)[C@@]12Oc1cc(C)cc(OC)c1C2=O`?
MBD2 DNA inh: 4; PRMT1 inh: 88*; UHRF1 binding: 0; LEDGF integ inh: 0; PRMT1 inh conf: 85*

Compound activity: PubChem, The Scripps Research Institute Molecular Screening Center
